Experiment: Toxicity liver stage against HepG2, at 10uM
Type: cell-based
Parameters: test concentration 10 uM, cell line HepG2-A16-CD81EGFP
Details: human, HepG2-A16-CD81EGFP cells; read-out: INHIBITION
Method in brief: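 Uninfected HepG2-A16-CD81EGFP cells, 3 × 10^3 per well, 1536-well, plated on prespotted compound at 10 μM final, parasite-free screening media added to match infected plates; puromycin 10 μM positive, DMSO 0.5% negative; run in parallel with 48 h PbLuc assay at 37 °C, 5% CO2; viability by CellTiter-Glo luminescence, normalized to controls.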

Structure (SMILES) | cytotoxicity at 10 µM [%]
COC(=O)c1ccc(Cn2nc(C)cc2C)cc1 | 10.8
COC(=O)[C@H]1CN(C(C)=O)CCN1C(C)=O | -3.31
COC(=O)c1cccc2nc([C@H]3CCN(Cc4ccccc4F)C3)oc12 | -5.46
Cc1cccc(O[C@H]2COCCN(Cc3sc(C)nc3C)C2)n1 | -1.5
CCOCCNC(=O)c1cccnc1Sc1cc(OC)ccc1OC | 0.354
CN1CCN(C(=O)c2cc3sccc3n2Cc2ccccc2F)CC1 | 1.94
Cc1cc(=O)n(CCNC(=O)c2ccccc2Cl)cn1 | -5.07
CNC(=O)c1nc2c(s1)CCN(C(=O)c1ccc(OC)cc1)CC2 | 0.428
COCc1ncn2c1CN(S(=O)(=O)c1cccc(F)c1)CC2 | 4.06
O=C(NCCCN1CCCC1=O)c1nc(-c2ccc3[nH]ccc3c2)no1 | -3.43
CC(C)n1[nH]c(=O)c2c1NC(=O)CC2c1cccc2cccnc12 (centres undefined) | 2.83
O=C1CCC2(CCCN(c3ncc(F)cn3)CC2)N1CC1CC1 (centres undefined) | -0.291
CCn1cc(C(=O)N2CCOCC2)cn1 | 0.805
O=C(Nc1cc(-c2cccnc2)no1)C1CCCCC1 | 0.171
CNc1ncc(CN(C)CCN2CCCCC2)cn1 | 17.7
Cn1cc(C2CCCN2C(=O)c2cnc(-c3ccccn3)s2)cn1 (centres undefined) | -8.1
COc1ccc(OCCN(C)S(=O)(=O)N2CCOCC2)cc1 | 3.11
CCS(=O)(=O)CCSc1ccc(Br)cc1 | -7
CN(Cc1cc(Br)cn1C)C(=O)c1cccnc1 | -5.95
Cc1nc(CN2CCCN(C(=O)c3cccn3C)CC2)cs1 | -2.06
CCc1n[nH]c(NC(=O)c2ccc(Cl)cn2)c1Br | -5.37

Structure (SMILES) | cytotoxicity at 10 µM [%]
CCCN(Cc1ccccc1O)S(=O)(=O)N(C)CC | 10.2
Cc1nn(C)c(C)c1C1CCCN1CCCC#N (centres undefined) | -0.699
COCCC(=O)N1CCC(Nc2ncc(Br)cn2)CC1 | -2.46
COc1cc(C(C)=O)ccc1OCC(=O)N(CC(C)C#N)C1CC1 (centres undefined) | -2.45
O=C(NCC(O)c1ccc(F)cc1F)c1ccccc1F (centres undefined) | 13.9
CCc1ncncc1C(=O)NCCNC(=O)c1ccc(C)c(F)c1 | 7.67
CN(CC(N)=O)Cc1ccc(F)cc1Cl | -3.53
CC(C)c1cc(NC(=O)CN2CCc3nn(C)c(=O)cc3C2)on1 | -4.44
COc1ccc(NC(=O)N(CCO)Cc2ccsc2)cc1 | 1.37
CCCc1cc(N2CCCC2Cn2cc(C)cn2)n2ncnc2n1 (centres undefined) | 3.04
NS(=O)(=O)CCN1CCOC(c2ccsc2)C1 (centres undefined) | 5.31
Cc1cc(C)c2c(c1)C(NC(=O)CSCc1ccncc1)CCO2 (centres undefined) | 4.17
Cc1ncc(COc2ccc(N(C)S(C)(=O)=O)cc2)s1 | 5.89
COc1ccc(C(C)Nc2ncc(C(N)=O)cc2Cl)cc1OC (centres undefined) | 3.54
CN(C)CCN(C)C(=O)Nc1cc(F)cc(N2CCCC2)c1 | -2.22
CC(C#N)NS(=O)(=O)c1ccc2c(c1)N(C)CCC2 (centres undefined) | -4.28
Cc1nc(-c2ccsc2)ccc1C(=O)O | -13.8
CCc1nnc(CNC(=O)CCC2CCCN(C)C2)s1 (centres undefined) | -148
CCc1nc(NC(=O)NCCc2cscn2)nn1C | 2.31
CN(Cc1cc(-c2cccnc2)no1)C(=O)C1CCCN1S(C)(=O)=O (centres undefined) | -2.54
CCCn1ccnc1CN1CCCC(O)(CN2CCCC2)C1 (centres undefined) | -2.69

Structure (SMILES) | cytotoxicity at 10 µM [%]
COc1ccc(CN2CCN(c3nccnc3OC)CC2=O)cc1 | 2.82
CCc1cc(N2CCC(F)(F)CC2)n2nc(C)c(C)c2n1 | -6.42
Cc1[nH]nc(CCC(=O)NCC2CCN(C3CCCCC3)C2)c1C (centres undefined) | -5.08
COc1cccc(CN2CCC(O)(c3ccc(C)cn3)CC2)c1OC | -107
CCCn1cc(NC(=O)c2cccc(CN3CC=CC3)c2)nn1 | -147
CCC(=O)N1CCc2[nH]cnc2C12CCN(C1CCOCC1)CC2 | -6.47
CC(NC(=O)c1cc2n(n1)CCCN(C(C)C)C2)c1cn2ccsc2n1 (centres undefined) | -3.39
CC(C)c1ccc(CN2CCCC3(CC2)CN(C)C(=O)O3)cc1 (centres undefined) | -3.44
CSCC[C@H](NC(C)=O)c1nc(Cc2ccccc2)n[nH]1 | 5.06
Cc1nc(CN2CCN(C(=O)COc3c(C)ccc(C)c3C)CC2)no1 | -1.4
Cc1cccc2[nH]c(C3CCCN3Cc3ccc(CO)o3)nc12 (centres undefined) | 10.3
NC(=O)CCN1CCc2onc(-c3ccccc3F)c2C1 | 5.21
Cc1ccc2cc(CN(C)Cc3nccs3)c(=O)[nH]c2c1 | 2.91
COc1nccnc1N1CCCC2(C1)C(=O)N(C)c1ccccc12 (centres undefined) | -6.47
O=C(CCCc1ccc(Cl)cc1)N1CCN(C(=O)c2ccc[nH]2)CC1 | 10.7
CN(CCN1CCCCCC1)C(=O)c1cc(CN2CCC(O)CC2)on1 | -17.5
CC(C)CN1CCC(c2nc3c([nH]2)CC(C)(C)CNC3=O)C1 (centres undefined) | -10.6
CCOCC(O)CN1CCN(C(=O)c2ccc(OC)cc2)CC1 (centres undefined) | 5.22
Cc1nn(CC(C)C)c(N(C)C)c1CNCc1ccc(CO)c(F)c1 | -14.4
COCC(=O)NC(C)c1cccc(Br)c1 (centres undefined) | -8.13
CCC(C)NC(=O)CS(=O)(=O)Cc1cc(Cl)c2c(c1)OCCCO2 (centres undefined) | 2.19

Structure (SMILES) | cytotoxicity at 10 µM [%]
CS(=O)(=O)c1ccc(CNC(=O)N2CCC(C(N)=O)CC2)cc1 | -3.78
O=C(Cc1ccc2c(c1)OCCO2)NC1CC1 | -11.2
O=C(Cc1ccc(F)c(Br)c1)NC1CCN(CC(F)F)CC1 | -22
Cc1cn2c(n1)CCC(NC(=O)c1cc[nH]n1)C2 (centres undefined) | -8.06
O=C(NCc1nncn1-c1ccccc1)C1CCCCC1 | -22.1
CCc1nc(C2CCCN2C(=O)CCCn2cncn2)no1 (centres undefined) | -11.4
CS(=O)(=O)N1CCC(NC(=O)COc2ccc(Cl)cc2)CC1 | -4.05
Cc1cc(C)n(C2CCCN(C(=O)c3cc(C(N)=O)cs3)C2)n1 (centres undefined) | -11.4
CCc1n[nH]c(C2CN(C(=O)c3ccc4c(c3)COC4)CCO2)n1 (centres undefined) | -1.63
Cc1ccc(CN(CC(=O)N2CCOC(C)C2)C2CC2)cc1 (centres undefined) | -11.9
CCc1nc(CN2CCCN(C(=O)COC)CC2)cs1 | -18.9
COCCN1CCC2(COCCN(C(=O)Cc3cccs3)C2)C1 (centres undefined) | 4.29
CN(C)S(=O)(=O)N1CCC2(CC1)CC(Oc1ccccn1)CO2 (centres undefined) | -133
O=C(Nc1cccnc1)[C@H]1COC[C@H]2CN(C3CCCC3)C[C@H]21 | -20.1
Cc1occc1C(=O)N1CCC2(CCCN(Cc3cccs3)C2)C1 (centres undefined) | 4.3
CS(=O)(=O)N1CCOCC2(CN(Cc3ccccn3)CCO2)C1 (centres undefined) | 3.42
O=C(c1ccnnc1)N1C[C@@H]2C[C@@H](c3nc(C4CC4)cs3)O[C@@H]2C1 | -124
COc1cccc(-c2n[nH]cc2CNC2CCN(C(C)C)CC2)c1 | 0.353
COCCOCC(=O)N1C[C@@H]2CC[C@H]1CN(C1Cc3ccccc3C1)C2 | -9.04
CN(C)C(=O)N1C[C@H]2CC[C@@H](C1)N(S(=O)(=O)c1cccnc1)C2 | -6.55
O=C(CC1CCCC1)N1C[C@@H]2C[C@@H]1CN2 | -0.714
